Measurements as given in ChEMBL document CHEMBL4732249, “Design, synthesis and biological evaluation of 2-aminoquinazolin-4(3H)-one derivatives as potential SARS-CoV-2 and MERS-CoV treatments” (Bioorg Med Chem Lett, 2021).

Assays:
[1] = system: SARS-CoV-2; assay: Antiviral activity against SARS-CoV-2 infected in African green monkey Vero cells assessed as inhibition of viral infection by measuring nucleocapsid protein level by immunofluorescence microscopic analysis; assay type: functional, organism-based; conditions: Severe acute respiratory syndrome coronavirus 2, Vero
[2] = system: Vero; assay: Cytotoxicity against African green monkey Vero cells assessed as reduction of cell viability by WST-1 assay; assay type: cell-based; conditions: chlorocebus sabaeus
[3] = Selective index, ratio of CC50 for African green monkey Vero cells to IC50 for SARS-CoV-2 infected in African green monkey Vero cells
[4] = system: Middle East respiratory syndrome-related coronavirus; assay: Antiviral activity against MERS-CoV infected in African green monkey Vero cells assessed as inhibition of viral infection by measuring reduction in spike protein level by immunofluorescence microscopic analysis; assay type: functional, organism-based
[5] = Selective index, ratio of CC50 for African green monkey Vero cells to IC50 for MERS-CoV infected in African green monkey Vero cells
[6] = Stability in mouse microsomes assessed as as parent compound remaining after 30 mins; assay type: ADME, Microsome; conditions: read-out: Stabilty
Summary of the method: (§1)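 Liver microsomes from human, mouse and rat were used. The read-out is percent of parent compound remaining after 30 min incubation.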

[7] = Stability in rat microsomes assessed as as parent compound remaining after 30 mins; assay type: ADME, Microsome; conditions: read-out: Stabilty; summary of the method: as §1
[8] = Stability in human microsomes assessed as as parent compound remaining after 30 mins; assay type: ADME, Microsome; conditions: read-out: Stabilty; summary of the method: as §1
[9] = system: HFL1; assay: Cytotoxicity against human HFL-1 cells; assay type: cell-based
[10] = Cytotoxicity against CHO-K1 cells; assay type: cell-based, Cricetulus griseus; conditions: chinese hamster
[11] = Cytotoxicity against mouse NCTC clone 929 cells; assay type: cell-based
[12] = Cytotoxicity against mouse NIH3T3 cells; assay type: cell-based
[13] = target: hERG (KCNH2) (Homo sapiens, UniProt Q12809); assay: Inhibition of human ERG at 10 uM relative to control
[14] = target: T1, CYP1A2 (Homo sapiens, UniProt P05177); assay: Inhibition of CYP1A2 (unknown origin) at 10 uM relative to control; assay type: ADME
T1 sequence (P05177 whole entry): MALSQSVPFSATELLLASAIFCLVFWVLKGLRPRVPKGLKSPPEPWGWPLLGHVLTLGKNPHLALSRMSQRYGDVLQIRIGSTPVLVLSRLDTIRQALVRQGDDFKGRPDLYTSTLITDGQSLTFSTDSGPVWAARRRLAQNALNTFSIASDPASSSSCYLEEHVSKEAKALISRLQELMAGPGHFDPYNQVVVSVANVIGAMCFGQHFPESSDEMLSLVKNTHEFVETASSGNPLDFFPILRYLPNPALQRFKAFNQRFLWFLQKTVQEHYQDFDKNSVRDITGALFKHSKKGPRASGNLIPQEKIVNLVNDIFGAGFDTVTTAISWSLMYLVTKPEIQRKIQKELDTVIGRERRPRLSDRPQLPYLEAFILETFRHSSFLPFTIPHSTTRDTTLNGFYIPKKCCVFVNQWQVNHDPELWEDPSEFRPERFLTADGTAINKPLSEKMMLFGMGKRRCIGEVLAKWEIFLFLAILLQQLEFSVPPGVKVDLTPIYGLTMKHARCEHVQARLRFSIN

[15] = target: CYP2C9 (Homo sapiens, UniProt P11712); assay: Inhibition of CYP2C9 (unknown origin) at 10 uM relative to control; assay type: ADME
[16] = target: CYP2C19 (Homo sapiens, UniProt P33261); assay: Inhibition of CYP2C19 (unknown origin) at 10 uM relative to control; assay type: ADME
[17] = target: CYP2D6 (Homo sapiens, UniProt P10635); assay: Inhibition of CYP2D6 (unknown origin) at 10 uM relative to control; assay type: ADME
[18] = target: CYP3A4 (Homo sapiens, UniProt P08684); assay: Inhibition of CYP3A4 (unknown origin) at 10 uM relative to control; assay type: ADME
[19] = Oral bioavailability in rat at 10 mg/kg; assay type: ADME, organism-based; conditions: in vivo
Summary of the method: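 Rats received oral dosing at 10 mg/kg alongside intravenous dosing at 2 mg/kg. Values are the mean of experiments using three rats.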

Sequence of CYP2D6 (P10635 whole entry): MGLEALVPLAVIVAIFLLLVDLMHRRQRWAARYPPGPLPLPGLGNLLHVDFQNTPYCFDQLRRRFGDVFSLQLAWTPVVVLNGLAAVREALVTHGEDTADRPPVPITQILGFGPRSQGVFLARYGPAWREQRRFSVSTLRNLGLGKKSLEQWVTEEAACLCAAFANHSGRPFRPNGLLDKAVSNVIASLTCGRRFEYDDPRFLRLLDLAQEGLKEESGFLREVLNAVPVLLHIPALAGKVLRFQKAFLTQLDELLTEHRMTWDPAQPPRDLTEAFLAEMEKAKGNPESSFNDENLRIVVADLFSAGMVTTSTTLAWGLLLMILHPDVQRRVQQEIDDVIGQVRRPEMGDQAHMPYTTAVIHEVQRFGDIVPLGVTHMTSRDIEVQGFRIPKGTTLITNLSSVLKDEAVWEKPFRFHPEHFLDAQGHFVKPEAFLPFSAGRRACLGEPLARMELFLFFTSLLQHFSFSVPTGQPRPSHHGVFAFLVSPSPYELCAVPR
Sequence of CYP2C9 (P11712 whole entry): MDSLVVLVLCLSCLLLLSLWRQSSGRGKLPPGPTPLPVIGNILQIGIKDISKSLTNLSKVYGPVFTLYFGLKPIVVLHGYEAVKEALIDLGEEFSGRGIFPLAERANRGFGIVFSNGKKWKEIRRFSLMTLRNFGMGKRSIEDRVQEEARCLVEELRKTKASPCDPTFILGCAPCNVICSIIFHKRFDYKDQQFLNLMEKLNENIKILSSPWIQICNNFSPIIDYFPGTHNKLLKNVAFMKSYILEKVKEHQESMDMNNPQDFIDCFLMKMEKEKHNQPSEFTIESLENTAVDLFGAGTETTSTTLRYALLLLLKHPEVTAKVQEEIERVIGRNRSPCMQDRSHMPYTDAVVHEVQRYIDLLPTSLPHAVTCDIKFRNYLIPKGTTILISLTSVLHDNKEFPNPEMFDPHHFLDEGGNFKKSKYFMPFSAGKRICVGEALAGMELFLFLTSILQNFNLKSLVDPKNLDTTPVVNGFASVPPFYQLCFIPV
Sequence of CYP3A4 (P08684 whole entry): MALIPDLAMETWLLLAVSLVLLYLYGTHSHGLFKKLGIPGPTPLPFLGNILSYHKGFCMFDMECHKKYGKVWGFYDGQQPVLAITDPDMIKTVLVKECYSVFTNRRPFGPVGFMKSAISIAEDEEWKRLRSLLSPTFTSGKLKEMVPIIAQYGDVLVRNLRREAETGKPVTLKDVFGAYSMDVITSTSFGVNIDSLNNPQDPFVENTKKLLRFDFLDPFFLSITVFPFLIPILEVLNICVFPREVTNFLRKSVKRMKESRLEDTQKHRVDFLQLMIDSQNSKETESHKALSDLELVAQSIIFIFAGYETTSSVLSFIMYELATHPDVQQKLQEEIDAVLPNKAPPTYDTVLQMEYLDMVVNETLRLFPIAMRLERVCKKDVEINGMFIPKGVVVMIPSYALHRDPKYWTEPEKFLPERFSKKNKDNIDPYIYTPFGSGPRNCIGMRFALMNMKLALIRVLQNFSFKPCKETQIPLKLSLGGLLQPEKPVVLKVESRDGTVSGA
Sequence of hERG (KCNH2) (Q12809 whole entry): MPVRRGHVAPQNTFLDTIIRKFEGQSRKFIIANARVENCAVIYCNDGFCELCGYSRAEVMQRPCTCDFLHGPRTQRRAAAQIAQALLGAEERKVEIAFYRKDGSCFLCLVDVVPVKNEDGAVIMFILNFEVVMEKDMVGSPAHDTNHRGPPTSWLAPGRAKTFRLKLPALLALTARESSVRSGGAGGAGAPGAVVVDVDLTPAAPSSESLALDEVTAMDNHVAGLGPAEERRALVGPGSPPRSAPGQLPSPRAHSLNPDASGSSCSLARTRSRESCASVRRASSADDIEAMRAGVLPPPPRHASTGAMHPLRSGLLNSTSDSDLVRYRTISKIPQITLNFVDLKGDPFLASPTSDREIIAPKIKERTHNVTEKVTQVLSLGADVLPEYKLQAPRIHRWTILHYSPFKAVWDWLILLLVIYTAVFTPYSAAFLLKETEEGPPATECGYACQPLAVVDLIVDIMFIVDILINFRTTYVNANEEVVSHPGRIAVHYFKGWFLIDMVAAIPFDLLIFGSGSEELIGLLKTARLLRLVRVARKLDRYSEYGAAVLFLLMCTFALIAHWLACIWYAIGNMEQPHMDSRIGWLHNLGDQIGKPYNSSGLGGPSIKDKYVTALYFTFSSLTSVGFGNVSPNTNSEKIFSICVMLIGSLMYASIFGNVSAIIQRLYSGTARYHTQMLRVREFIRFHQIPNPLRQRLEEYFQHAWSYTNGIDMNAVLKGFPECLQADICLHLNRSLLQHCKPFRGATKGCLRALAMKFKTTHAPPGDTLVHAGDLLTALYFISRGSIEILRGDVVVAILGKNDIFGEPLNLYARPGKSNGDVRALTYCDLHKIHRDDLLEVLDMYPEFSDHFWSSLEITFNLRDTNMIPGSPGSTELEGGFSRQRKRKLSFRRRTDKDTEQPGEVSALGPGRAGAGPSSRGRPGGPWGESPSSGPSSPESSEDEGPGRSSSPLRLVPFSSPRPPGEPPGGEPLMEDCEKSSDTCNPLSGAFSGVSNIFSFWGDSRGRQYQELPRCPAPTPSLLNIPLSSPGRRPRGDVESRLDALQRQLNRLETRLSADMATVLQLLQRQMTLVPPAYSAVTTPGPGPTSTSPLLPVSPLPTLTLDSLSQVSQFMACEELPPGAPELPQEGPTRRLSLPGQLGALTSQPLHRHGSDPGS
Sequence of CYP2C19 (P33261 whole entry): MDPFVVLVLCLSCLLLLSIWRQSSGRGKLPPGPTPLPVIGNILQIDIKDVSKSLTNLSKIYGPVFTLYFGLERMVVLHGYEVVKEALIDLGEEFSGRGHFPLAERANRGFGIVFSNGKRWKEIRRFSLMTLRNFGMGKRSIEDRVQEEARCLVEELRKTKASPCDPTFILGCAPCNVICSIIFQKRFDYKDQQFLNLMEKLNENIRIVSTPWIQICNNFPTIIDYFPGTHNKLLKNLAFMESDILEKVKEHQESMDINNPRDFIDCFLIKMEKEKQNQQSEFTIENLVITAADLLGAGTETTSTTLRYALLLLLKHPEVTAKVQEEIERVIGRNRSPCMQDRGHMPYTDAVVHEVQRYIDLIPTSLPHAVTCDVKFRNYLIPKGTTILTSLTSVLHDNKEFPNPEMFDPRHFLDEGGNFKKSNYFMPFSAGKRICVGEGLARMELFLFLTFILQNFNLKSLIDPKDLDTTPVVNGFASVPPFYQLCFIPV

Row | Structure (SMILES) | IC50 [1] | CC50 [2] | Ratio CC50/IC50 [3] | IC50 [4] | Ratio CC50/IC50 [5] | further results
1 | COc1cccc2nc(Nc3cc(F)cc(F)c3)[nH]c(=O)c12 | > 25 µM | > 25 µM | 1 |  |  | 
2 | O=c1[nH]c(Nc2ccc(F)cc2)nc2cc(Cl)ccc12 | > 25 µM | > 25 µM | 1 |  |  | 
3 | O=c1[nH]c(Nc2cc(Cl)cc(Cl)c2)nc2cc(C(F)(F)F)ccc12 | 0.21 µM | 7.1 µM | 34 | 0.96 µM | 7.6 | 
4 | COc1cccc2nc(Nc3cc(Cl)cc(Cl)c3)[nH]c(=O)c12 | > 25 µM | > 25 µM | 1 |  |  | 
5 | O=c1[nH]c(Nc2cc(O)cc(O)c2)nc2cc(Cl)ccc12 | > 25 µM | > 25 µM | 1 |  |  | 
6 | Nc1ccc2c(=O)[nH]c(Nc3cc(F)cc(F)c3)nc2c1 | > 25 µM | > 25 µM | 1 |  |  | 
7 | O=c1[nH]c(Nc2cc(Cl)cc(Cl)c2)nc2c(Cl)ccc(Cl)c12 | 0.35 µM | > 25 µM | 71 | 0.62 µM | 42 | 
8 | O=c1[nH]c(Nc2ccc(F)c(F)c2F)nc2cc(Cl)ccc12 | 2.6 µM | > 25 µM | 9.4 |  |  | 
9 | O=c1[nH]c(Nc2cc(Cl)cc(Cl)c2)nc2c(O)cccc12 | 0.37 µM | > 25 µM | 65 | 1.7 µM | 14 | 
10 | O=c1[nH]c(Nc2cc(Cl)cc(Cl)c2)nc2cc(Cl)ccc12 | 0.23 µM | > 25 µM | 110 | 0.93 µM | 27 | remaining at 0.5 h [6]: 112%; remaining at 0.5 h [7]: 105%; remaining at 0.5 h [8]: 99%; CC50 [9]: 7.5 µM; CC50 [10]: 11 µM; CC50 [11]: 31 µM; CC50 [12]: > 100 µM; inhibition at 10 µM [13]: 38%; inhibition at 10 µM [14]: 15%; inhibition at 10 µM [15]: 18%; inhibition at 10 µM [16]: < 1%; inhibition at 10 µM [17]: 20%; inhibition at 10 µM [18]: 32%; bioavailability [19]: 15.6%
11 | CCCCNc1nc2cc(Cl)ccc2c(=O)[nH]1 | > 25 µM | > 25 µM | 1 |  |  | 
12 | O=c1[nH]c(Nc2cc(F)cc(F)c2)nc2cc(C(F)(F)F)ccc12 | 0.2 µM | ≥ 7.6 µM | 38 | 0.73 µM | 35 | 
13 | O=c1[nH]c(Nc2cc(Cl)cc(Cl)c2)nc2c(Cl)c(Cl)ccc12 | 0.24 µM | > 25 µM | 103 | 0.88 µM | 31 | 
14 | O=c1[nH]c(Nc2cccc(C(F)(F)F)c2)nc2cc(Cl)ccc12 | 0.68 µM | > 25 µM | 37 |  |  | 
15 | O=c1[nH]c(Nc2cc(F)cc(F)c2)nc2cc([N+](=O)[O-])ccc12 | 0.41 µM | > 25 µM | 61 | 8.5 µM | 2.9 | 
16 | O=c1[nH]c(Nc2cccc(O)c2)nc2cc(Cl)ccc12 | > 25 µM | > 25 µM | 1 |  |  | 
17 | O=c1[nH]c(Nc2cc(Cl)cc(Cl)c2)nc2cc(N3CCOCC3)ccc12 | > 25 µM | > 25 µM | 1 |  |  | 
18 | O=c1[nH]c(Nc2cc(Cl)cc(Cl)c2)nc2cc(O)ccc12 | > 25 µM | > 25 µM | 1 |  |  | 
19 | O=c1[nH]c(Nc2cc(Cl)cc(Cl)c2)nc2cc([N+](=O)[O-])ccc12 | 0.51 µM | > 25 µM | 49 | > 25 µM | 1 | 
